Molecules are shown by their SMILES.

For data set [1], the system named is Venezuelan equine encephalitis virus. The data set can be described thus: Antiviral activity against Venezuelan equine encephalitis virus TC-83 infected in human BE(2)-M17 cells pretreated with compound for 2 hrs followed by viral infection at MOI of 1.2 and measured after 7 hrs by immunostaining based confocal microscopic analysis. The format is functional, organism-based. The note with it: strain TC-83, SK-N-BE(2)-M17.

A short description of data set [2]: Selectivity index, ratio of CC50 for cytotoxicity against mouse Neuro-2a cells to EC50 for antiviral activity against Venezuelan equine encephalitis virus TC-83 infected in mouse Neuro-2a cells. The format is toxicity, cell-based. The note with it: read-out: Ratio CC50/EC50.
Data set [3] deals with Venezuelan equine encephalitis virus. The data set can be described thus: Antiviral activity against Venezuelan equine encephalitis virus TC-83 infected in mouse Neuro-2a cells pretreated with compound for 2 hrs followed by viral infection at MOI of 3.5 and measured after 7 hrs by immunostaining based confocal microscopic analysis. The note with it: strain TC-83, N2a. Format: functional, organism-based.

The test system is the same in data set [4]. The data set can be described thus: Antiviral activity against Venezuelan equine encephalitis virus Trinidad infected in Vero cells at MOI of 0.01 after 20 hrs by immunostaining based confocal microscopic analysis. Format: functional, organism-based.
Data set [5] has the same test system. In words: Antiviral activity against Venezuelan equine encephalitis virus Trinidad infected in HeLa cells at MOI of 0.1 after 20 hrs by immunostaining based confocal microscopic analysis. Format: functional, organism-based.
The test system is the same in data set [6]. In words: Antiviral activity against Venezuelan equine encephalitis virus TC-83 infected in mouse cortical neurons at MOI of 0.04 after 20 hrs by immunostaining based confocal microscopic analysis. The format is functional, organism-based, Cortical neuron. The conditions noted are these: strain TC-83, Cortical neurone.
For data set [7], the target named is Polyprotein P1234 (Venezuelan equine encephalitis virus) (UniProt P27282). In words: Inhibition of recombinant VEEV nsP2 expressed in Escherichia coli BL21(DE3) using V12 as substrate after 24 hrs by discontinuous gel assay. In outline:
(§1)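 Recombinant tag-free VEEV nsP2 (1 μM) was incubated with the V12 CFP-YFP FRET substrate (10 μM) and compound in 50 mM HEPES pH 7.4 for 24 h at room temperature. Compound was tested at 3.6 to 0.03 μM in 2-fold steps. Uncut and cleaved V12 were resolved on gel, and percentage inhibition was estimated at 0.9 μM.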

For data set [8] the target is unchanged. In words: Inhibition of recombinant VEEV nsP2 expressed in Escherichia coli BL21(DE3) using V12 as substrate at 20 uM after 24 hrs by discontinuous gel assay relative to control. In outline: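 VEEV nsP2 (1 μM) was exposed to compound at 20 μM in the presence of 10 μM V12 CFP-YFP FRET substrate. Protease inactivation was judged by cleavage of V12.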
The target is the same in data set [9]. In words: Inhibition of recombinant VEEV nsP2 expressed in Escherichia coli BL21(DE3) using V12 as substrate at 0.9 uM after 24 hrs by discontinuous gel assay relative to control. The essentials:
as §1

The nature of data set [10]: Selectivity index, ratio of CC50 for cytotoxicity against human BE(2)-M17 cells to EC50 for antiviral activity against Venezuelan equine encephalitis virus TC-83 infected in human BE(2)-M17 cells. The format is toxicity, cell-based. The conditions noted are these: read-out: Ratio CC50/EC50.
Data set [11] is described as follows: Selectivity index, ratio of CC50 for cytotoxicity against african green monkey Vero cells to EC50 for antiviral activity against Venezuelan equine encephalitis virus Trinidad infected in Vero cells. Format: toxicity, cell-based. The note with it: read-out: Ratio CC50/EC50.
Data set [12] can be described thus: Selectivity index, ratio of CC50 for cytotoxicity against human HeLa cells to EC50 for antiviral activity against Venezuelan equine encephalitis virus Trinidad infected in HeLa cells. Format: toxicity, cell-based. The note with it: read-out: Ratio CC50/EC50.
Data set [13] in a line: Selectivity index, ratio of CC50 for cytotoxicity against mouse cortical neurons to EC50 for antiviral activity against Venezuelan equine encephalitis virus TC-83 infected in mouse cortical neurons. The format is toxicity. The conditions noted are these: read-out: Ratio CC50/EC50.
Data set [14] is described as follows: Cytotoxicity against human SK-N-BE(2)-M17 cells. The format is cell-based.
The nature of data set [15]: Cytotoxicity against mouse N2a cells. The format is cell-based.
Data set [16] in a line: Cytotoxicity against green monkey Vero cells. The conditions noted are these: chlorocebus sabaeus. The format is cell-based.
Data set [17] is described as follows: Cytotoxicity against mouse cortical neurons. Format: cell-based, Cortical neurone.
The test system of data set [18] is Venezuelan equine encephalitis virus. In words: Antiviral activity against Venezuelan equine encephalitis virus IC-SH3 infected in HeLa cells pretreated with compound for 2 hrs followed by viral infection at MOI of 0.1 and measured after 20 hrs by immunostaining based confocal microscopic analysis. Format: functional, organism-based.
Data set [19] has the same test system. The data set can be described thus: Antiviral activity against Venezuelan equine encephalitis virus IC-SH3 infected in VeroE6 cells pretreated with compound for 2 hrs followed by viral infection at MOI of 0.01 and measured after 20 hrs by immunostaining based confocal microscopic analysis. Format: functional, organism-based. The note with it: IC-SH3, Vero C1008.

Data set [20] can be described thus: Selectivity ratio of CC50 for cytotoxicity against human HeLa cells to EC50 for antiviral activity against Venezuelan equine encephalitis virus IC-SH3 infected in HeLa cells. The format is toxicity, cell-based. The conditions noted are these: read-out: Ratio CC50/EC50.
Data set [21] is described as follows: Selectivity ratio of CC50 for cytotoxicity against green monkey VeroE6 cells to EC50 for antiviral activity against Venezuelan equine encephalitis virus IC-SH3 infected in VeroE6 cells. The format is toxicity, cell-based. The conditions noted are these: read-out: Ratio CC50/EC50.
A short description of data set [22]: Cytotoxicity against human HeLa cells. Format: cell-based.
The nature of data set [23]: Cytotoxicity against green monkey Vero C1008 cells. The note with it: chlorocebus sabaeus. The format is cell-based.

Sequence of Polyprotein P1234 (Venezuelan equine encephalitis virus) (P27282 whole entry): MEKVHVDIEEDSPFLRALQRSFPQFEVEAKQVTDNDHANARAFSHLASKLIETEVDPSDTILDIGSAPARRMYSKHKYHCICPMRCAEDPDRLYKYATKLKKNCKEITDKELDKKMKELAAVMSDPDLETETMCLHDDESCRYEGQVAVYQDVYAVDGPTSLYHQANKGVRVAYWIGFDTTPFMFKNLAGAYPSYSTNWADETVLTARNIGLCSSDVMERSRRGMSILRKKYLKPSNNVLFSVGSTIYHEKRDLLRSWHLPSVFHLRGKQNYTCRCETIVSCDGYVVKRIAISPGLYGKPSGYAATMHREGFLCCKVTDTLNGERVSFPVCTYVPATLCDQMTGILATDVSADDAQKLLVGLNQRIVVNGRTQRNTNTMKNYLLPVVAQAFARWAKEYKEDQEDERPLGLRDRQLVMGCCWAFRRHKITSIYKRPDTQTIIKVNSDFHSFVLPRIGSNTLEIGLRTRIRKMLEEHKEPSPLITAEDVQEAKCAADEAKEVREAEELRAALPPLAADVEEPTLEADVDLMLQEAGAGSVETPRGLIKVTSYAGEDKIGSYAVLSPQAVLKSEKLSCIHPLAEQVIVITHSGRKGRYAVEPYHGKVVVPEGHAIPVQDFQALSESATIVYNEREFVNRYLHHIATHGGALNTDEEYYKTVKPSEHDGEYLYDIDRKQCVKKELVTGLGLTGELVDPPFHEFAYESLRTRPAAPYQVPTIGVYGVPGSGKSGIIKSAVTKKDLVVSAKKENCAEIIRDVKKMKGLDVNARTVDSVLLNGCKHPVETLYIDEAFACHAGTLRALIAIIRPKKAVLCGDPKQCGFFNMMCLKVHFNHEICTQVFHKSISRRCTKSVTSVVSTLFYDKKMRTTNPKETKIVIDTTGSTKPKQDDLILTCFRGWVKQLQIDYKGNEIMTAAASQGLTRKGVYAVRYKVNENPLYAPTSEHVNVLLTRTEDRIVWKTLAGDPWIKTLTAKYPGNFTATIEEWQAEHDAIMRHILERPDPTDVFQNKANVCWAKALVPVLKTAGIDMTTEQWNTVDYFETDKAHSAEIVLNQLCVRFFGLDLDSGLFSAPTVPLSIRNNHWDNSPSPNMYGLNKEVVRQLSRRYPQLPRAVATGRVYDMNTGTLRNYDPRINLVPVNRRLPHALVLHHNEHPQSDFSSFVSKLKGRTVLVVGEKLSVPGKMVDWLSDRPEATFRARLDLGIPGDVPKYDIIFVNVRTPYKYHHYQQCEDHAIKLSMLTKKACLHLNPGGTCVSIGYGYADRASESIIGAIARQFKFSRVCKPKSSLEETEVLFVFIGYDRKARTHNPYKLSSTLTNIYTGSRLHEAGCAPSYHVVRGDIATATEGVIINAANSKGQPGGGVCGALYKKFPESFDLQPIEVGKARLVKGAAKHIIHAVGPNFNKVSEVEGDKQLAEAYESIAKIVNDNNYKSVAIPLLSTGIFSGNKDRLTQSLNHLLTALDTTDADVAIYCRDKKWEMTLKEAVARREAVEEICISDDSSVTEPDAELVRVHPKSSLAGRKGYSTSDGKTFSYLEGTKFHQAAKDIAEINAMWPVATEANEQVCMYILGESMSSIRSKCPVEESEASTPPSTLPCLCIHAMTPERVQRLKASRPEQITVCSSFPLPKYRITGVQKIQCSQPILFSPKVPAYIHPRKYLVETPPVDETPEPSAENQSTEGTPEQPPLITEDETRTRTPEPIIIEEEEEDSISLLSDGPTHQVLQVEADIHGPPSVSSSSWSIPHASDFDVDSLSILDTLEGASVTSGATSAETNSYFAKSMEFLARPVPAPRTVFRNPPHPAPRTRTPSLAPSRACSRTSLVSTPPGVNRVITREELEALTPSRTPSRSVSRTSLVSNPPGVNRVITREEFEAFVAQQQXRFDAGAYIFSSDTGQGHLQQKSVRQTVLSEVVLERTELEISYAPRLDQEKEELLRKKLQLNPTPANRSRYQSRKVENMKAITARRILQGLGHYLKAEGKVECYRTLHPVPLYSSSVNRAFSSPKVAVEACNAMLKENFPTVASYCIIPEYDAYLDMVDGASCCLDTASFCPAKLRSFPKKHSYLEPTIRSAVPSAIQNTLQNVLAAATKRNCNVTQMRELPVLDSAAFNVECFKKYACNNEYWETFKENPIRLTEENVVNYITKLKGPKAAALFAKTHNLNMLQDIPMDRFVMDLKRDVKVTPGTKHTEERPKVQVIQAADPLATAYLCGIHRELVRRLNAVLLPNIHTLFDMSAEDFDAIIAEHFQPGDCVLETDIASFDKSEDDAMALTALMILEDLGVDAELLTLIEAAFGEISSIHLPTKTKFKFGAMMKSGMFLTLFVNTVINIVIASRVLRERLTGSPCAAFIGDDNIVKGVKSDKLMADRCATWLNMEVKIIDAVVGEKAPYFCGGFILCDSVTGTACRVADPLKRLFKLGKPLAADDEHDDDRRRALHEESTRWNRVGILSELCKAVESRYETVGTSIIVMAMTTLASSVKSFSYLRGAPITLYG

One may read the EC50 as the concentration that produces a half-maximal response. The term inhibition denotes the relative decrease from the control value, in per cent. A word on the CC50: it is the concentration that lowers cell viability or growth by half. Turning to `C[C@@H]1CC(C)(C)Nc2c(C(=O)NC/C=C/S(C)(=O)=O)cccc21`, the EC50 in data set [1] turned out to be 1.4 µM; in data set [3], 2 µM; in [4], 2.4 µM; in data set [5], 1.6 µM; in [6] it was 8 µM. Besides, the selectivity ratio was over 12 in data set [2]; over 18 in [10]; over 12 in data set [11]; over 19 in data set [12]; 6 in [13]. In addition, the inhibition result in data set [7] is “Dose-dependent effect”; in data set [8] it was 100%; in data set [9], 39%. For the same molecule, the CC50 was over 25 µM in [14], over 25 µM in data set [15], 30 µM in data set [16] and 48 µM in data set [17].
In the case of `C[C@@H]1CC(C)(C)Nc2c(C(=O)N[C@H](/C=C/S(C)(=O)=O)Cc3ccccc3)cccc21`, the figures for the EC50 in data set [1] and in data set [3] were 9.3 µM and 13 µM, respectively. The selectivity ratio in data set [2] is over 4; in data set [10] it was over 5.4. Also, the CC50 in [14] and in data set [15] was over 50 µM in each case.
Take `COC(=O)/C=C/CNC(=O)c1c[nH]c2ccc(Br)cc12`: the concentration giving a half-maximal response (EC50) came out at 3 µM in [1] and 11 µM in data set [3]. Also, the selectivity ratio in [2] was over 2; in data set [10], 4. For the same molecule, the CC50 in [14] was 12 µM; in [15], over 25 µM.
With `O=C(N[C@H](/C=C/S(=O)(=O)c1ccccc1)Cc1ccccc1)c1cccc2cccnc12`, the EC50 in data set [1] was determined as 17 µM; in data set [3] it was 19 µM. Besides, the selectivity ratio in [2] was over 2; in data set [10], 1. For the same molecule, the CC50 amounted to 16 µM in data set [14] and 46 µM in data set [15].
Consider `COC(=O)/C=C/CNC(=O)c1cc(C)cc2c1NC(C)(C)C=C2C`, for which the EC50 is 8.7 µM in data set [18] and 8.6 µM in [19]. The values for the selectivity ratio in [20] and in data set [21] were over 4 and over 3.5, respectively. Besides, the CC50 in [22] and in [23] was over 30 µM each time.
For the molecule `CN1CCN(C)/C(=N\c2ccc([N+](=O)[O-])cc2C(=O)Nc2ccccc2)C1`, the EC50 in data set [1] stood at 0.01 µM; in data set [3], 0.02 µM. For the same molecule, the results for the selectivity ratio in [2] and in data set [10] were over 125 and over 250, respectively. Besides, the figures for the CC50 in [14] and in data set [15] were over 2.25 µM and over 2.5 µM, respectively.
As to `COC(=O)CCCNC(=O)c1cccc2c1NC(C)(C)C[C@H]2C`, the EC50 in data set [18] and in [19] was over 30 µM each time. The CC50 in data set [22] and in [23] was over 30 µM in each case.
Regarding `COC(=O)/C=C/CNC(=O)c1cccc2c1NCCC2`, the EC50 in data set [18] was 18 µM; in data set [19] it was over 30 µM. The selectivity ratio in data set [20] is over 2. Further, the CC50 in data set [22] and in data set [23] was over 30 µM each time.
Consider `COC(=O)/C=C/CNC(=O)c1cccc2c1NC(C)(C)C[C@H]2C`, for which the EC50 in [18] is 1.2 µM; in data set [19] it was 8.2 µM; in data set [1], over 25 µM; in [3], 22 µM. Moreover, the figures for the selectivity ratio in [2], in data set [20] and in data set [21] were over 1, over 26 and over 4, respectively. Besides, the half-maximal cytotoxic concentration (CC50) was over 30 µM in [22], over 30 µM in [23], 11 µM in data set [14] and over 25 µM in data set [15].
In the case of `CC1=CC(C)(C)Nc2c(C(=O)NC/C=C/S(C)(=O)=O)cccc21`, the EC50 in data set [1] came to 2 µM; in data set [3], 5 µM; in data set [4] it was 5 µM; in [5] it was 1.4 µM; in data set [6], 6 µM. For the same molecule, the selectivity ratio in [2] is over 5; in [10] it was over 9; in data set [11] it was 7; in data set [12], over 22; in data set [13], over 4. The CC50 in data set [14] is 19.6 µM; in [15] it was 27 µM; in data set [16] it was 30 µM; in data set [17], over 25 µM.
As for `COC(=O)CCCNC(=O)c1cccc2c1NCCC2`, the EC50 in [18] and in data set [19] was over 30 µM throughout. The CC50 in [22] and in [23] was over 30 µM throughout.
Take `CC1=CC(C)(C)Nc2c(C(=O)N[C@H](/C=C/S(C)(=O)=O)Cc3ccccc3)cccc21`: the EC50 in data set [1] was determined as 17 µM; in [3], 13 µM. Besides, the selectivity ratio in data set [2] was over 4; in data set [10] it was over 2. Moreover, the figures for the CC50 in data set [14] and in data set [15] were over 38 µM and over 50 µM, respectively.
For `COC(=O)CCCNC(=O)c1cccc2c1NC(C)(C)C=C2C`, the EC50 in [18] and in data set [19] was over 30 µM in each case. Moreover, the CC50 in [22] and in data set [23] was over 30 µM throughout.
As to `C[C@@H]1CC(C)(C)Nc2c(C(=O)N[C@@H](C)/C=C/S(C)(=O)=O)cccc21`, the EC50 in [1] is 3.3 µM; in data set [3], 3.7 µM. Further, the values for the selectivity ratio in [2] and in [10] were over 7 and over 7.5, respectively. The values for the inhibition entry in data set [7], in [8] and in data set [9] were “Dose-dependent effect”, 100% and 71%, respectively. In addition, the CC50 in [14] and in data set [15] was over 25 µM throughout.
Regarding `COC(=O)CCCNC(=O)c1cc(C)cc2c1NC(C)(C)C=C2C`, the EC50 in data set [18] and in [19] was over 30 µM each time. For the same molecule, the CC50 in data set [22] and in data set [23] was over 30 µM each time.
For the molecule `COC(=O)/C=C/CNC(=O)c1cccc2c1NC(C)(C)C=C2C`, the EC50 was 0.6 µM in [18], 6.5 µM in data set [19], 4.5 µM in data set [1] and over 25 µM in [3]. Moreover, the selectivity ratio was over 55 in [20], over 5 in data set [21] and 1.5 in data set [10]. Also, the half-maximal cytotoxic concentration (CC50) in data set [22] was over 30 µM; in data set [23] it was 6.7 µM; in [14], 18.1 µM.
Turning to `CC1=CC(C)(C)Nc2c(C(=O)N[C@@H](C)/C=C/S(C)(=O)=O)cccc21`, the EC50 amounted to 4.5 µM in [1], 3.4 µM in [3] and 2.7 µM in data set [6]. Besides, the selectivity ratio in data set [2] is over 7.3; in [10] it was over 5; in data set [13], over 9.7. Moreover, the inhibition result in data set [7] is “Dose-dependent effect”; in data set [8] it was 100%; in data set [9], 59%. Further, the CC50 in [14], in [15] and in data set [17] was over 25 µM throughout.

For the origin of these results see ChEMBL document CHEMBL4725463, “Vinyl Sulfone-Based Inhibitors of Nonstructural Protein 2 Block the Replication of Venezuelan Equine Encephalitis Virus” (ACS Med Chem Lett, 2020).
